From PubChem BioAssay
Most compounds without a hit are left out; they make up all but 4.8% or so of the library.
STAT1 act = STAT1 signaling activators, primary screen, cell-based, HTS, luciferase reporter. NIH 3T3 STAT1-luciferase reporter, IFN-gamma, luminescence; 100% = IFN-gamma alone, no compound. activation (% of control), % at 5.5 µM. 200,000 tested, 2.6% active;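 active = activation above the screen-wide mean activation plus 3 SD, cut at about 130% in these data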;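 also: raw ratio to IFN-gamma control signal so 100% means no change and 0% no light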
APP 5UTR inh = inhibitors of APP translation via 5'UTR reporter, primary screen, APP 5'UTR luciferase, SH-SY5Y cells; SH-SY5Y APP 5'UTR-luciferase reporter, luminescence; inhibition, % at 2 µM; 190,000 tested, 0.82% active; AID 1285, 2008;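 active = inhibition above a set limit, derived from the sample mean plus 3 SD, cut at about 45% in these data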
FLuc inh counter = firefly luciferase enzyme inhibitors, primary screen, artefact control for luciferase-based inhibitor screens, biochemical, luminescence, ATPLite; inhibition, % at 10 µM; 10 min; Luciferin 4-monooxygenase (Photinus pyralis), P08659; 200,000 tested, 1.5% active;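 active = inhibition above about 50% when tested at 10 µM, limit read from the data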
Target sequence (P08659 whole entry, looked up): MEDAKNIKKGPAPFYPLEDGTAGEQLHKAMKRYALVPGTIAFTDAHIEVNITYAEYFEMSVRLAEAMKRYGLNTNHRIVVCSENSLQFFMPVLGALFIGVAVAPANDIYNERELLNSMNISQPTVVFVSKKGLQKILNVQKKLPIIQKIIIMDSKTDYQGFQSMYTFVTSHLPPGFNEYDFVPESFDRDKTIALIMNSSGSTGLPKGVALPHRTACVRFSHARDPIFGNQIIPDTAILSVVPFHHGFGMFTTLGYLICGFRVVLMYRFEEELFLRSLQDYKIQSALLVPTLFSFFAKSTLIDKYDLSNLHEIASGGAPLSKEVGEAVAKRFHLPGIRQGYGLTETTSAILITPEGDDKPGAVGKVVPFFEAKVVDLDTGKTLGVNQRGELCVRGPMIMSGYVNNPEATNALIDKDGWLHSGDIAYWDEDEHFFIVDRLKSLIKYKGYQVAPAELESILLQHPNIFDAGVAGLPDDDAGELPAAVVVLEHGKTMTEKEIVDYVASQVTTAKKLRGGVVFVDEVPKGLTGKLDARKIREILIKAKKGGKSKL
APP 5'UTR act = activators of APP 5'UTR luciferase reporter, primary screen, SH-SY5Y cells | SH-SY5Y APP 5'UTR luciferase reporter, luminescence; zero percent = DMSO vehicle wells | activation, % at 2 µM | 190,000 tested, 1% active | AID 1276, 2008;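 active = activation above a set limit, based on mean plus 3 SD of controls, cut at about 140% in these data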
NF-kB neuron act = activators of NF-kB expression in neurons, primary screen, cell-based, HTS; 190,000 tested, 1.6% active; human neuronal cells, NF-kB reporter expression; stronger effect = higher value; fold change at 12.5 µM; in the data active = fold change above about 3.3
FLuc stim CS = FLuc activators, initial screening, artefact control for FLuc-dependent activation tests, biochemical, ATPlite luminescence | activation factor at 10 µM | Luciferin 4-monooxygenase (Photinus pyralis), P08659 | 200,000 tested, under 10 active | ATPlite luciferase biochemical, 10 min; 0 = ATP-free wells, 1 = DMSO control;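 active = luciferase activation factor, scaled between plate controls, of at least 2 with compound at 10 µM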
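System: Luciferase/luciferin detection reagent, cell-free biochemical luciferase assay | Medium: PBS buffer for ATP | Dosing: Test compounds dosed from 2 mM stocks in 100% DMSO | Timing: 10 min at ambient temperature | Signal: Luminescence measurement of luciferase light output | Evaluation: Luciferase activation, seen as luminescence increase over controls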
STAT1 activ conf = STAT1 signaling activators, confirmation, cell-based, HTS, luciferase reporter; NIH 3T3 STAT1-luciferase reporter, IFN-gamma potentiation, luminescence; 100% = IFN-gamma EC80 alone, no compound; shares compounds with STAT1 act; activation (% of control), % at 5.7 µM; 1,200 tested, 97% active;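 active = activation above a set limit carried over from the earlier primary STAT1 screen, cut at about 140% in these data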;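 also: simple ratio to median IFN-gamma plus DMSO wells so 0% means no light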
NFkB act STAT1ct = NF-kB reporter activators, TNF-alpha stimulated, counter-screen for STAT1 activator project, cell-based, HEK293T, luciferase luminescence; 100% = TNF-alpha with vehicle only; activation (% of control), % at 5.7 µM; shares compounds with STAT1 act; 1,200 tested, 43% active; AID 1306, 2008;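 active = activation above the mean of solvent-only control wells plus 3 SD, set per campaign, cut at about 130% in these data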;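 also: TNF-alpha given at a submaximal dose yielding about 80% of full reporter signal; values are well signal over median control so 100% means no change and 0% no light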
STAT3 act 2 = STAT3 reporter activation by STAT1 hits, confirmation, counter-screen for STAT1 activator project, U3A cells, luciferase, luminescence; shares compounds with STAT1 act; 1,200 tested, 46% active; IL-6; cells lack STAT1; 100 = IL-6 alone, no compound effect; activation (% of control), % at 5.7 µM;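 active = activation above the solvent-only control well mean plus 3 SD, set per plate batch, cut at about 110% in these data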;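 also: 0% = no luminescence and 100% = median IL-6 plus DMSO wells; higher means more STAT3 reporter activation so hits are non-selective activators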
* marks the source's active call; other numbers are inactive results.

Results for O=C(NCc1ccc(F)cc1)C1CCCN(c2nc3ccsc3c(=O)s2)C1 (stereo not given) ?
STAT1 act: 107.1; APP 5UTR inh: 2.0; FLuc inh counter: -4.3; APP 5'UTR act: -2.0; NF-kB neuron act: 0.93; FLuc stim CS: 1

How did Oc1ccc(NC(=S)N=Nc2c(O)[nH]c3ccccc23)cc1 do in these assays?
STAT1 act: 144.6*; APP 5UTR inh: -38.5; FLuc inh counter: -4.4; APP 5'UTR act: 38.5; NF-kB neuron act: 0.71; FLuc stim CS: 1

What do the screens show for `C=CCn1c(C)csc1=Nc1ccc(C(C)=O)cc1`?
STAT1 act: 126.2; APP 5UTR inh: -69.9; FLuc inh counter: 11.4; APP 5'UTR act: 69.9; NF-kB neuron act: 2.12; FLuc stim CS: 0.9

How did Cc1ccc(CNC(=O)CCC2CCCN(Cc3cccc4ncccc34)C2)o1 (stereo not given) do in these assays?
STAT1 act: 96.9; APP 5UTR inh: -16.6; FLuc inh counter: -3.5; APP 5'UTR act: 16.6; NF-kB neuron act: 1.09; FLuc stim CS: 1

How did O=c1c2ccccc2nc(/C=C/c2ccc([N+](=O)[O-])o2)n1CCCO do in these assays?
STAT1 act: 151.4*; APP 5UTR inh: 22.9; FLuc inh counter: -5.4; APP 5'UTR act: -22.9; NF-kB neuron act: 1.03; FLuc stim CS: 1.1; STAT1 activ conf: 167.4*; NFkB act STAT1ct: 157.1*; STAT3 act 2: 105.0

How did O=C(Cn1cnc([N+](=O)[O-])n1)NC1CC1 do in these assays?
STAT1 act: 102.8; APP 5UTR inh: -2.7; FLuc inh counter: -7.7; APP 5'UTR act: 2.7; NF-kB neuron act: 1.12; FLuc stim CS: 1.1

Results for COc1cc(OC)nc(-n2ncc(Br)c(Br)c2=O)n1 ?
STAT1 act: 240.4*; APP 5UTR inh: 94.1*; FLuc inh counter: -6.1; APP 5'UTR act: -94.1; NF-kB neuron act: 1.07; FLuc stim CS: 1.1; STAT1 activ conf: 272.6*; NFkB act STAT1ct: 86.7; STAT3 act 2: 95.2

What do the screens show for `Cc1ccc(NC(=O)c2ccccn2)c(Br)c1`?
STAT1 act: 152.1*; APP 5UTR inh: -152.8; FLuc inh counter: 48.8; APP 5'UTR act: 152.8*; NF-kB neuron act: 6.92*; FLuc stim CS: 0.5; STAT1 activ conf: 199.6*; NFkB act STAT1ct: 125.9; STAT3 act 2: 110.3

Results for CCOC(=O)c1c(-c2ccc(F)cc2)csc1/N=C/N(C)C ?
STAT1 act: 104.7; APP 5UTR inh: -3.3; FLuc inh counter: -6.2; APP 5'UTR act: 3.3; NF-kB neuron act: 1.07; FLuc stim CS: 1.1

How did COc1cc2[nH]c(=S)nc(NC3CCCC3)c2cc1OC do in these assays?
STAT1 act: 101.8; APP 5UTR inh: 25.7; FLuc inh counter: -5.3; APP 5'UTR act: -25.7; NF-kB neuron act: 1.15; FLuc stim CS: 1.1

What do the screens show for `O=C(CCc1ccccc1)Nc1cc2c(cc1Cl)OCCO2`?
STAT1 act: 157.5*; APP 5UTR inh: -81.8; FLuc inh counter: 8.4; APP 5'UTR act: 81.8; NF-kB neuron act: 2.47; FLuc stim CS: 0.9; STAT1 activ conf: 181.1*; NFkB act STAT1ct: 139.4*; STAT3 act 2: 115.2*

How did CCn1ccc(C(=O)Oc2ccc(C(C)C)cc2)n1 do in these assays?
STAT1 act: 99.5; APP 5UTR inh: -0.3; FLuc inh counter: 61.7*; APP 5'UTR act: 0.3; NF-kB neuron act: 1.23; FLuc stim CS: 0.4

How did COc1ccc2cc(CCNC(=O)c3cccs3)c(=O)[nH]c2c1 do in these assays?
STAT1 act: 159.1*; APP 5UTR inh: -103.8; FLuc inh counter: -3.9; APP 5'UTR act: 103.8; NF-kB neuron act: 6.07*; FLuc stim CS: 1; STAT1 activ conf: 192.7*; NFkB act STAT1ct: 140.3*; STAT3 act 2: 109.9

Results for Cc1ccc(-c2nc3ccc(C(=O)O)cc3nc2-c2ccc(C)cc2)cc1 ?
STAT1 act: 86.4; APP 5UTR inh: -16.9; FLuc inh counter: -5.1; APP 5'UTR act: 16.9; NF-kB neuron act: 1.17; FLuc stim CS: 1.1

What do the screens show for `Cc1ccc(CCNC(=O)C2CCCN(c3nc4ccccc4o3)C2)cc1` (stereo not given)?
STAT1 act: 103.7; APP 5UTR inh: 5.6; FLuc inh counter: -3.8; APP 5'UTR act: -5.6; NF-kB neuron act: 0.77; FLuc stim CS: 1

What do the screens show for `N/C(=N\OC(=O)COc1ccc(Cl)cc1Cl)c1ccncc1`?
STAT1 act: 154.6*; APP 5UTR inh: -175.4; FLuc inh counter: 17.4; APP 5'UTR act: 175.4*; NF-kB neuron act: 6.23*; FLuc stim CS: 0.8; STAT1 activ conf: 206.4*; NFkB act STAT1ct: 146.4*; STAT3 act 2: 123.7*

What do the screens show for `C=CCn1c(-c2ccc(C)cc2)nc2ccccc21`?
STAT1 act: 97.7; APP 5UTR inh: 16.3; FLuc inh counter: 24.1; APP 5'UTR act: -16.3; NF-kB neuron act: 1.18; FLuc stim CS: 0.8

What do the screens show for `CC(=O)OCC(=O)Nc1c(C)cc(C)cc1C`?
STAT1 act: 102.6; APP 5UTR inh: 8.8; FLuc inh counter: 0.7; APP 5'UTR act: -8.8; NF-kB neuron act: 0.99; FLuc stim CS: 1

How did COCC(C)Nc1ncnc2c1cnn2-c1ccc(Cl)cc1 (stereo not given) do in these assays?
STAT1 act: 163.2*; APP 5UTR inh: -180.2; FLuc inh counter: 32.9; APP 5'UTR act: 180.2*; NF-kB neuron act: 4.87*; FLuc stim CS: 0.7; STAT1 activ conf: 234.7*; NFkB act STAT1ct: 141.5*; STAT3 act 2: 105.9
